Assay results: ChEMBL document CHEMBL4808213, “2-(Halogenated Phenyl) acetamides and propanamides as potent TRPV1 antagonists” (Bioorg Med Chem Lett, 2021)
Activity calls are given as the source filed them. The rule behind the calls is not given here.

Biological target: T1, Transient receptor potential cation channel subfamily V member 1 (Homo sapiens, UniProt Q8NER1)
Experiment: Antagonist activity at human TRPV1 expressed in CHO cells assessed as inhibition of capsaicin-induced TRPV1 activation by FLIPR method
Assay type: cell-based
Settings: not given

T1 sequence (Q8NER1 whole entry): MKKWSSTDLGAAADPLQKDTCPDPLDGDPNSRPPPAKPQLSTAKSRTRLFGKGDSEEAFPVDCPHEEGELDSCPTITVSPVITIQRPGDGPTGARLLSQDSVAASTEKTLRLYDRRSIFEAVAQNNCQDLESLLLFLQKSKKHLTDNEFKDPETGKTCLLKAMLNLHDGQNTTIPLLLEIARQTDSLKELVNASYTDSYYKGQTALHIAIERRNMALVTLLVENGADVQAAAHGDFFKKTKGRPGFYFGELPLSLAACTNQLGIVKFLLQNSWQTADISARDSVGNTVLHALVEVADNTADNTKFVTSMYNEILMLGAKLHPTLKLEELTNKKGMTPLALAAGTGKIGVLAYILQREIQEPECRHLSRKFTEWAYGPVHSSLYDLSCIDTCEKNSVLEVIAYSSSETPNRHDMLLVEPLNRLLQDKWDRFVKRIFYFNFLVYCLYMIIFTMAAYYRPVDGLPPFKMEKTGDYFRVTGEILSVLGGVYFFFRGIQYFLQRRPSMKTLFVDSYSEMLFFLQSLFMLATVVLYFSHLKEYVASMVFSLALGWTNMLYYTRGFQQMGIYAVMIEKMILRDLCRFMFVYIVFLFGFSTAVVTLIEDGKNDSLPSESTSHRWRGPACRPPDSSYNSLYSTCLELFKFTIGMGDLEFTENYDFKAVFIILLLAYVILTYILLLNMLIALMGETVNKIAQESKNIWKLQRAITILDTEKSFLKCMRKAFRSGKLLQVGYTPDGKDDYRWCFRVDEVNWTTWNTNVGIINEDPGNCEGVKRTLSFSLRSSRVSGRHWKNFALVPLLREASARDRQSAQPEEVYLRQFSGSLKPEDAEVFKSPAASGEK

| Structure (SMILES) | Ki [nM] |
| --- | --- |
| O=C(Cc1cc(F)cc(F)c1)NCc1cc(C(F)(F)F)nn1-c1cccc(Cl)c1 | 13.7 |
| CC1CCN(c2nc(C(F)(F)F)ccc2CNC(=O)Cc2c(Cl)cccc2Cl)CC1 | 39.7 |
| O=C(Cc1ccc(Cl)c(F)c1)NCc1cc(C(F)(F)F)nn1-c1cccc(Cl)c1 | 20.9 |
| CC1CCN(c2nc(C(F)(F)F)ccc2CNC(=O)Cc2cccc(Cl)c2)CC1 | 6.1 |
| O=C(Cc1cccc(F)c1F)NCc1cc(C(F)(F)F)nn1-c1cccc(Cl)c1 | 11.5 |
| CC1CCN(c2nc(C(F)(F)F)ccc2CNC(=O)Cc2c(F)cccc2Cl)CC1 | 2.6 |
| CC(C)(C)c1cc(CNC(=O)Cc2cccc(F)c2F)n(-c2cccc(Cl)c2)n1 | 6.9 |
| CC1CCN(c2nc(C(F)(F)F)ccc2CNC(=O)Cc2cccc(Cl)c2Cl)CC1 | 4.9 |
| CC1CCN(c2nc(C(F)(F)F)ccc2CNC(=O)[C@@H](C)c2ccc(NS(C)(=O)=O)c(F)c2)CC1 (racemic) | 0.3 |
| O=C(Cc1ccc(F)cc1F)NCc1cc(C(F)(F)F)nn1-c1cccc(Cl)c1 | 43.3 |
| O=C(Cc1cccc(Cl)c1Cl)NCc1cc(C(F)(F)F)nn1-c1cccc(Cl)c1 | 22.6 |
| CC(C)(C)c1cc(CNC(=O)Cc2ccc(F)cc2Cl)n(-c2cccc(Cl)c2)n1 | 19.9 |
| C[C@H](C(=O)NCc1cc(C(C)(C)C)nn1-c1cccc(Cl)c1)c1ccc(NS(C)(=O)=O)c(F)c1 | 0.3 |
| CC1CCN(c2nc(C(F)(F)F)ccc2CNC(=O)Cc2ccc(Cl)cc2Cl)CC1 | 46 |
| O=C(Cc1ccc(F)cc1Cl)NCc1cc(C(F)(F)F)nn1-c1cccc(Cl)c1 | 38.8 |
| CC1CCN(c2nc(C(F)(F)F)ccc2CNC(=O)Cc2ccc(F)c(C(F)(F)F)c2)CC1 | 9.8 |
| O=C(Cc1ccc(Cl)cc1)NCc1cc(C(F)(F)F)nn1-c1cccc(Cl)c1 | 6.3 |
| O=C(Cc1cc(F)ccc1F)NCc1cc(C(F)(F)F)nn1-c1cccc(Cl)c1 | 58.9 |
| CC1CCN(c2nc(C(F)(F)F)ccc2CNC(=O)Cc2ccc(F)cc2Cl)CC1 | 14.2 |
| O=C(Cc1ccc(Cl)c(Cl)c1)NCc1cc(C(F)(F)F)nn1-c1cccc(Cl)c1 | 3.8 |
| CC(C)(C)c1cc(CNC(=O)Cc2ccc(Cl)cc2Cl)n(-c2cccc(Cl)c2)n1 | 16.7 |
| CC(C)(C)c1cc(CNC(=O)Cc2c(F)cccc2Cl)n(-c2cccc(Cl)c2)n1 | 19 |

Biological target: T1, Transient receptor potential cation channel subfamily V member 1
Experiment: Agonist activity at human TRPV1 expressed in CHO cells
Assay type: cell-based
Settings: filed as agonist

| Structure (SMILES) | Activity |
| --- | --- |
| CC(C(=O)NCc1cc(C(C)(C)C)nn1-c1cccc(Cl)c1)c1ccccc1F (configuration not stated) | Active |
| CC1CCN(c2nc(C(F)(F)F)ccc2CNC(=O)C(C)c2ccc(F)cc2)CC1 (configuration not stated) | Active |
| CC1CCN(c2nc(C(F)(F)F)ccc2CNC(=O)C(C)c2cccc(F)c2)CC1 (configuration not stated) | Active |
| CC1CCN(c2nc(C(F)(F)F)ccc2CNC(=O)Cc2ccc(Cl)cc2)CC1 | Active |
| CC(C(=O)NCc1cc(C(C)(C)C)nn1-c1cccc(Cl)c1)c1ccc(F)c(Cl)c1 (configuration not stated) | Active |
| CC(C(=O)NCc1cc(C(C)(C)C)nn1-c1cccc(Cl)c1)c1ccc(Cl)c(Cl)c1 (configuration not stated) | Active |
| CC(C(=O)NCc1cc(C(C)(C)C)nn1-c1cccc(Cl)c1)c1cccc(F)c1 (configuration not stated) | Active |
| CC(C(=O)NCc1cc(C(C)(C)C)nn1-c1cccc(Cl)c1)c1ccc(Cl)cc1 (configuration not stated) | Active |
| CC(C)(C)c1cc(CNC(=O)Cc2cccc(Cl)c2)n(-c2cccc(Cl)c2)n1 | Active |
| CC(C(=O)NCc1cc(C(C)(C)C)nn1-c1cccc(Cl)c1)c1cccc(Cl)c1 (configuration not stated) | Active |
| CC(C(=O)NCc1cc(C(C)(C)C)nn1-c1cccc(Cl)c1)c1ccc(F)cc1F (configuration not stated) | Active |
| CC(C)(C)c1cc(CNC(=O)Cc2ccc(F)c(Cl)c2)n(-c2cccc(Cl)c2)n1 | Active |
| CC(C(=O)NCc1cc(C(C)(C)C)nn1-c1cccc(Cl)c1)c1cc(F)cc(F)c1 (configuration not stated) | Active |
| CC1CCN(c2nc(C(F)(F)F)ccc2CNC(=O)Cc2ccc(F)cc2)CC1 | Active |
| CC(C(=O)NCc1cc(C(C)(C)C)nn1-c1cccc(Cl)c1)c1ccc(Cl)cc1Cl (configuration not stated) | Active |
| CC(C)(C)c1cc(CNC(=O)Cc2ccc(F)c(F)c2)n(-c2cccc(Cl)c2)n1 | Active |
| CC(C(=O)NCc1cc(C(C)(C)C)nn1-c1cccc(Cl)c1)c1ccc(F)cc1 (configuration not stated) | Active |
| CC(C)(C)c1cc(CNC(=O)Cc2ccc(Cl)cc2)n(-c2cccc(Cl)c2)n1 | Active |
| CC1CCN(c2nc(C(F)(F)F)ccc2CNC(=O)Cc2ccc(F)cc2F)CC1 | Active |
| CC(C(=O)NCc1cc(C(C)(C)C)nn1-c1cccc(Cl)c1)c1ccc(F)c(F)c1 (configuration not stated) | Active |
| CC(C)(C)c1cc(CNC(=O)Cc2cccc(F)c2)n(-c2cccc(Cl)c2)n1 | Active |
| CC(C(=O)NCc1cc(C(C)(C)C)nn1-c1cccc(Cl)c1)c1ccc(Cl)c(F)c1 (configuration not stated) | Active |
| CC1CCN(c2nc(C(F)(F)F)ccc2CNC(=O)C(C)c2ccc(F)c(F)c2)CC1 (configuration not stated) | Active |
| CC1CCN(c2nc(C(F)(F)F)ccc2CNC(=O)C(C)c2ccc(F)cc2Cl)CC1 (configuration not stated) | Active |
| CC(C)(C)c1cc(CNC(=O)Cc2ccc(F)cc2)n(-c2cccc(Cl)c2)n1 | Active |

Biological target: T1, Transient receptor potential cation channel subfamily V member 1
Experiment: Partial agonist activity at human TRPV1 expressed in CHO cells
Assay type: cell-based
Settings: filed as partial agonist

| Structure (SMILES) | Activity |
| --- | --- |
| CC1CCN(c2nc(C(F)(F)F)ccc2CNC(=O)C(C)c2ccc(Cl)cc2)CC1 (configuration not stated) | Active |
| CC(C(=O)NCc1cc(C(C)(C)C)nn1-c1cccc(Cl)c1)c1ccccc1Cl (configuration not stated) | Active |
| CC(C(=O)NCc1cc(C(C)(C)C)nn1-c1cccc(Cl)c1)c1c(F)cccc1F (configuration not stated) | Active |
| CC(C)(C)c1cc(CNC(=O)Cc2cc(F)ccc2F)n(-c2cccc(Cl)c2)n1 | Active |
| CC(C(=O)NCc1cc(C(C)(C)C)nn1-c1cccc(Cl)c1)c1cccc(Cl)c1Cl (configuration not stated) | Active |
| CC(C)(C)c1cc(CNC(=O)Cc2ccc(Cl)c(F)c2)n(-c2cccc(Cl)c2)n1 | Active |
| CC(C)(C)c1cc(CNC(=O)Cc2ccc(Cl)c(Cl)c2)n(-c2cccc(Cl)c2)n1 | Active |
| CC(C(=O)NCc1cc(C(F)(F)F)nn1-c1cccc(Cl)c1)c1cc(F)cc(F)c1 (configuration not stated) | Active |
| CC1CCN(c2nc(C(F)(F)F)ccc2CNC(=O)C(C)c2ccc(Cl)c(Cl)c2)CC1 (configuration not stated) | Active |
| CC(C(=O)NCc1cc(C(F)(F)F)nn1-c1cccc(Cl)c1)c1cccc(F)c1 (configuration not stated) | Active |
| CC(C)(C)c1cc(CNC(=O)Cc2ccc(F)cc2F)n(-c2cccc(Cl)c2)n1 | Active |
| CC(C(=O)NCc1cc(C(F)(F)F)nn1-c1cccc(Cl)c1)c1ccc(F)cc1 (configuration not stated) | Active |
| CC1CCN(c2nc(C(F)(F)F)ccc2CNC(=O)Cc2ccc(F)c(F)c2)CC1 | Active |
| CC(C)(C)c1cc(CNC(=O)Cc2cc(F)cc(F)c2)n(-c2cccc(Cl)c2)n1 | Active |
| CC1CCN(c2nc(C(F)(F)F)ccc2CNC(=O)C(C)c2ccc(Cl)c(F)c2)CC1 (configuration not stated) | Active |
| CC(C(=O)NCc1cc(C(C)(C)C)nn1-c1cccc(Cl)c1)c1cc(F)ccc1F (configuration not stated) | Active |
| CC(C(=O)NCc1cc(C(F)(F)F)nn1-c1cccc(Cl)c1)c1cccc(Cl)c1 (configuration not stated) | Active |
| CC(C(=O)NCc1cc(C(C)(C)C)nn1-c1cccc(Cl)c1)c1cccc(F)c1F (configuration not stated) | Active |
| CC(C(=O)NCc1cc(C(F)(F)F)nn1-c1cccc(Cl)c1)c1ccc(F)cc1F (configuration not stated) | Active |
| CC(C(=O)NCc1cc(C(F)(F)F)nn1-c1cccc(Cl)c1)c1ccc(F)c(F)c1 (configuration not stated) | Active |
| CC1CCN(c2nc(C(F)(F)F)ccc2CNC(=O)Cc2ccc(Cl)c(F)c2)CC1 | Active |
| CC(C(=O)NCc1cc(C(F)(F)F)nn1-c1cccc(Cl)c1)c1ccc(Cl)cc1 (configuration not stated) | Active |
| O=C(Cc1ccc(F)cc1)NCc1cc(C(F)(F)F)nn1-c1cccc(Cl)c1 | Active |
| CC1CCN(c2nc(C(F)(F)F)ccc2CNC(=O)C(C)c2ccc(F)cc2F)CC1 (configuration not stated) | Active |
| O=C(Cc1ccc(F)c(F)c1)NCc1cc(C(F)(F)F)nn1-c1cccc(Cl)c1 | Active |
| CC(C)(C)c1cc(CNC(=O)Cc2ccccc2F)n(-c2cccc(Cl)c2)n1 | Active |

Tested on: Mus musculus
Experiment: Analgesic activity in ip dosed mouse model of formalin-induced paw edema assessed as reduction in pain behaviour by measuring effective dose in 1st phase
Assay type: functional
Settings: not given
Summary of the method: (§1)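 Formalin test in mice, with antagonist given by intraperitoneal injection before testing. Nociceptive behaviour was scored separately in the 1st and 2nd phases. Several doses were tested, and ED50 for each phase was derived from the dose-response.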

| Structure (SMILES) | ED50 [mg/kg] |
| --- | --- |
| CC(C)(C)c1cc(CNC(=O)Cc2cccc(F)c2F)n(-c2cccc(Cl)c2)n1 | 50.5 |

Tested on: Mus musculus
Experiment: Analgesic activity in ip dosed mouse model of formalin-induced paw edema assessed as reduction in pain behaviour by measuring effective dose in 2nd phase
Assay type: functional
Settings: not given
Summary of the method: as §1

| Structure (SMILES) | ED50 [mg/kg] |
| --- | --- |
| CC(C)(C)c1cc(CNC(=O)Cc2cccc(F)c2F)n(-c2cccc(Cl)c2)n1 | 29.5 |

Tested on: Mus musculus
Experiment: Analgesic activity in ip dosed mouse model of formalin-induced paw edema
Assay type: functional, organism-based
Settings: not given
Summary of the method: as §1

| Structure (SMILES) | Activity |
| --- | --- |
| CC1CCN(c2nc(C(F)(F)F)ccc2CNC(=O)Cc2c(F)cccc2Cl)CC1 | inactive |

Tested on: Mus musculus
Experiment: Analgesic activity in mouse model of formalin-induced paw edema assessed as induction of hyperthermia at 10 mg/kg, ip
Assay type: functional, organism-based
Settings: not given
Summary of the method: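 Mice received 10 mg/kg intraperitoneally, and body temperature was then measured to check for hyperthermia.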

| Structure (SMILES) | Activity |
| --- | --- |
| CC(C)(C)c1cc(CNC(=O)Cc2cccc(F)c2F)n(-c2cccc(Cl)c2)n1 | inactive |
